The text below walks through data of ChEMBL document CHEMBL4052730, “Synthesis and evaluation of (E)-2-(5-phenylpent-2-en-4-ynamido)cyclohex-1-ene-1-carboxylate derivatives as HCA2 receptor agonists” (Bioorg Med Chem, 2017).

In general, IC50 refers to the concentration that inhibits the measured activity by half. The term EC50 denotes the concentration at which the effect is half-maximal. The Emax is the greatest response seen or fitted, relative to the assay's reference.

Assay [1] addresses T1, Hydroxycarboxylic acid receptor 2 (Homo sapiens, UniProt Q8TDS4). Put plainly: Displacement of [5,6-3H]-nicotinic acid from recombinant human HCA2 receptor expressed in Flp-IN HEK cell membranes after 2 hrs by microbeta counting method. In outline:
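Membranes from human HCA2-expressing Flp-In-293 cells were prepared by acoustic disruption in TE buffer (pH 7.6) and centrifugation at 21,000g. They were used at 25 µg/well in 50 mM Tris-HCl, 1 mM MgCl2, 0.02% CHAPS, pH 7.6, without BSA. Competition with 20 nM [5,6-3H]-nicotinic acid ran 2 h at room temperature, followed by GF/B filtration and scintillation counting. Duplicates, repeated three times.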

For assay [2], the target named is T1, Hydroxycarboxylic acid receptor 2. Put plainly: Agonist activity at recombinant human HCA2 receptor expressed in Flp-IN HEK cells assessed as reduction in forskolin-stimulated cAMP accumulation measured after 30 mins. Format: functional, cell-based. In outline: (§1)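 Flp-In-293 cells stably expressing recombinant human HCA2, 12,000 cells/well, treated with compounds plus 3 µM forskolin for 30 min in PBS containing 0.5 mM IBMX, without BSA. Read-out is reduction of forskolin-stimulated cAMP, reported as EC50 and as maximal inhibition (%). Mean ± SD of at least three experiments, each in duplicate.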
(Cyclic AMP is a second messenger, typically raised through Gs and lowered through Gi signalling.)

Assay [3] shares this target. Put plainly: Agonist activity at recombinant human HCA2 receptor expressed in Flp-IN HEK cells assessed as reduction in forskolin-stimulated cAMP accumulation measured after 30 mins relative to control. It is filed as functional, cell-based. In outline:
as §1

T1 sequence (Q8TDS4 whole entry): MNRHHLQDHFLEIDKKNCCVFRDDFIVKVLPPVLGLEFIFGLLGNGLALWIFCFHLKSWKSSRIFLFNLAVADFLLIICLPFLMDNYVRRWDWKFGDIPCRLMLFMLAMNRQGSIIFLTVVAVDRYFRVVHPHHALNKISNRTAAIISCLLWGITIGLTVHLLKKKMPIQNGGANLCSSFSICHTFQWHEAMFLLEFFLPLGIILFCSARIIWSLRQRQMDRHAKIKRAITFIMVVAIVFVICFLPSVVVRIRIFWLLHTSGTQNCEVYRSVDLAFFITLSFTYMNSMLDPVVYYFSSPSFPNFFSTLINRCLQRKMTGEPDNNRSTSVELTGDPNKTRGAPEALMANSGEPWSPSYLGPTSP

Regarding `O=C(CCC#Cc1ccc(O)cn1)NC1=C(C(=O)O)CCCC1`, the IC50 in assay [1] amounted to 0.665 µM. In addition, the concentration giving a half-maximal response (EC50) in assay [2] is 3.37 µM. The Emax in assay [3] was determined as 91%.
As for `O=C(CCc1ccc(-c2cccc(O)c2)cc1)NC1=C(C(=O)O)CCCC1`, the half-maximal inhibitory concentration (IC50) in assay [1] was 0.032 µM. For the same compound, the EC50 in assay [2] amounted to 0.23 µM. Further, the Emax in assay [3] turned out to be 96%.
For `O=C(CCC#Cc1ccc(O)cc1Cl)NC1=C(C(=O)O)CCCC1` the same measures were 0.076 µM, 0.09 µM and 94%.
Regarding `O=C(CCC#Cc1cccc(O)c1)NC1=C(C(=O)O)CCCC1`, the concentration for half-maximal inhibition (IC50) in assay [1] was 0.138 µM. The EC50 in assay [2] came to 2.98 µM. Besides, the Emax in assay [3] worked out at 89%.
Consider `O=C(CCC#Cc1ccccc1O)NC1=C(C(=O)O)CCCC1`, for which the 50% inhibitory concentration (IC50) in assay [1] worked out at 0.229 µM. For the same compound, the half-maximal effective concentration (EC50) in assay [2] was 0.72 µM. Besides, in assay [3], the maximum response (Emax) is 93%.
In the same order, the values of `O=C(CCC#Cc1ccc(O)cc1)NC1=C(C(=O)O)CCCC1` are 0.013 µM, 0.16 µM and 91%.
For the compound `O=C(CCC#Cc1ccc(C(=O)O)cc1)NC1=C(C(=O)O)CCCC1`, the IC50 in assay [1] worked out at 3.62 µM. Further, the EC50 in assay [2] was 5.61 µM. Further, the maximal response (Emax) in assay [3] was found to be 74%.
In the same order, the values of `O=C(/C=C/CCc1ccccc1)NC1=C(C(=O)O)CCCC1` are 2.83 µM, 19.6 µM and 70%.
Take `O=C(/C=C/C#Cc1ccc(O)cc1F)NC1=C(C(=O)O)CCCC1`: the IC50 in assay [1] is 0.331 µM. Moreover, the EC50 in assay [2] amounted to 0.11 µM. Also, the Emax in assay [3] amounted to 96%.
Turning to `O=C(CCc1ccc(-c2ccccc2O)cc1)NC1=C(C(=O)O)CCCC1`, in assay [1], the IC50 is 0.04 µM. The EC50 in assay [2] is 0.41 µM. Further, the maximal effect (Emax) in assay [3] amounted to 90%.
With `O=C(/C=C/C#Cc1ccc(O)cc1)NC1=C(C(=O)O)CCCC1`, the IC50 in assay [1] was 0.025 µM. Besides, the concentration for a half-maximal effect (EC50) in assay [2] was found to be 0.13 µM. In addition, the maximal response (Emax) in assay [3] was determined as 97%.
For `O=C(CCC#Cc1ccccc1Cl)NC1=C(C(=O)O)CCCC1` the same measures were 0.056 µM, 0.19 µM and 95%.
On to `O=C(CCC#Cc1ccc(F)cc1)NC1=C(C(=O)O)CCCC1`, for which, in assay [1], the IC50 amounted to 0.291 µM. Moreover, the half-maximal effective concentration (EC50) in assay [2] worked out at 0.63 µM. For the same compound, the maximal effect (Emax) in assay [3] turned out to be 99%.
Take `O=C(CCC#Cc1ccccc1F)NC1=C(C(=O)O)CCCC1`: the half-inhibitory concentration (IC50) in assay [1] came out at 0.067 µM. Moreover, the EC50 in assay [2] came out at 0.36 µM. Moreover, the Emax in assay [3] was 90%.
Take `O=C(CCc1ccc(-c2ccccc2F)cc1)NC1=C(C(=O)O)CCCC1`: the IC50 in assay [1] is 0.282 µM. The EC50 in assay [2] turned out to be 0.19 µM. Also, the maximum response (Emax) in assay [3] came to 97%.
In the case of `O=C(/C=C/C#Cc1ccccc1O)NC1=C(C(=O)O)CCCC1`, the half-inhibitory concentration (IC50) in assay [1] came out at 0.037 µM. Further, the concentration for a half-maximal effect (EC50) in assay [2] was determined as 0.25 µM. Besides, in assay [3], the maximum response (Emax) came to 78%.
In the same order, the values of `O=C(CCc1ccc(-c2ccc(O)cc2F)cc1)NC1=C(C(=O)O)CCCC1` are 0.058 µM, 0.26 µM and 99%.
In the same order, the values of `O=C(/C=C/C#Cc1ccccc1F)NC1=C(C(=O)O)CCCC1` are 0.016 µM, 0.45 µM and 84%.
For `O=C(CCC#Cc1ccc(O)cc1F)NC1=C(C(=O)O)CCCC1`, the IC50 in assay [1] was determined as 0.028 µM. The half-maximal effective concentration (EC50) in assay [2] worked out at 0.08 µM. Moreover, the maximal response (Emax) in assay [3] is 93%.
In the same order, the values of `O=C(CCc1ccc(-c2ccc(O)cc2)cc1)NC1=C(C(=O)O)CCCC1` are 0.021 µM, 0.07 µM and 92%.
Turning to `O=C(/C=C/C#Cc1ccccc1)NC1=C(C(=O)O)CCCC1`, the half-inhibitory concentration (IC50) in assay [1] amounted to 0.327 µM. Moreover, the EC50 in assay [2] was 1.01 µM. Further, the maximal response (Emax) in assay [3] was 79%.
As to `O=C(/C=C/C#Cc1ccccc1Cl)NC1=C(C(=O)O)CCCC1`, in assay [1], the IC50 is 0.088 µM. Also, the EC50 in assay [2] was found to be 0.27 µM. In assay [3], the Emax was 88%.
As to `O=C(CCc1ccc(-c2ccccc2Cl)cc1)NC1=C(C(=O)O)CCCC1`, the IC50 in assay [1] was determined as 0.075 µM. In addition, the half-maximal effective concentration (EC50) in assay [2] is 0.13 µM. Further, the maximum response (Emax) in assay [3] was determined as 92%.
For `O=C(/C=C/C#Cc1cccc(O)c1)NC1=C(C(=O)O)CCCC1` the same measures were 0.383 µM, 0.39 µM and 92%.
